Assay: Toxicity liver stage against HepG2, at 10uM
Format: cell-based
Set-up: test concentration 10 uM, cell line HepG2-A16-CD81EGFP
Conditions: human, HepG2-A16-CD81EGFP cells; read-out: INHIBITION
How it was run: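 Uninfected HepG2-A16-CD81EGFP cells, 3 × 10^3 per well, 1536-well, plated on prespotted compound at 10 μM final, parasite-free screening media added to match infected plates; puromycin 10 μM positive, DMSO 0.5% negative; run in parallel with 48 h PbLuc assay at 37 °C, 5% CO2; viability by CellTiter-Glo luminescence, normalized to controls.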

Row | Compound | cytotoxicity at 10 µM
1 | C[C@@H]1CN(Cc2nc(Cc3ccccc3F)no2)C[C@H](C)O1 | 6.74%
2 | CC(=O)Nc1ccc([C@@H](O)[C@H]2COCC(=O)N2CC(C)C)cc1 | -6.6%
3 | CC[C@H]1CN2CC[C@H]1C[C@@H]2CNCc1ccc(OC)cc1 | -1.19%
4 | CN1CCC(N2C[C@H](O)C[C@H]2c2nc(Cc3ccccc3)no2)CC1 | 10.7%
5 | COc1cccc(CN2CCCCCC2c2cccs2)c1OC (stereo not given) | 8.29%
6 | CCOC(=O)CNC(=O)c1cccnc1Sc1cc(OC)ccc1OC | 1.73%
7 | CC1(C)CN(CC(O)C(C)(C)C)C(=O)CN(C(=O)c2ccccc2)C1 (stereo not given) | -6.87%
8 | O=C1CN(S(=O)(=O)c2ccc(F)cc2)CC(O)CN1CC1CC1 (stereo not given) | 0.227%
9 | COc1cc(OC)c(C2CC(=O)Oc3cc(C)[nH]c(=O)c32)cc1OC (stereo not given) | -4.81%
10 | Cc1nn2c(NC(=O)CSc3ncccn3)csc2nc1=O | 2.74%
11 | Cc1cc(O)cc(=O)n1CCCC(=O)Nc1n[nH]c2cc(Br)ccc12 | -16.2%
12 | CCOC(=O)CC(c1cccc(OC)c1OC)c1c(C)[nH][nH]c1=O (stereo not given) | 0.0535%
13 | CCCc1cc(=O)[nH]c(SCc2ccccn2)n1 | -3.53%
14 | O=C(NCC(Cc1cccc(F)c1)N1CCCC1=O)c1ccc[nH]c1=O (stereo not given) | -2.42%
15 | Cc1cc(C(=O)N2C[C@@H]3CCCO[C@@H]3[C@H](N3CCOCC3)C2)c(C)[nH]1 | 4.5%
16 | CN(C)C(=O)CN1CCC2(C1)CN(CC1CCOCC1)C2 | -9.91%
17 | CC1=N[C@@]2(CC[C@@H]3CN(CC(C)C)C[C@@H]32)C(=O)N1 | 6.5%
18 | CNC(=O)c1cnc2n1CCN(Cc1cccnc1OC)C2 | 8.91%
19 | O=S(=O)(C1CC1)N1CC[C@H](OCC2CC2)[C@@H]1Cc1ccncc1 | 7.67%
20 | Cc1ccc(CC(=O)N2CCCn3nnc(Cn4cccn4)c3C2)cc1 | 9.58%
21 | COc1cccc(C2SCC(=O)Nc3ccsc32)c1 (stereo not given) | 2.77%
22 | CC1=Nc2c(c(=O)[nH]n2C2CCOCC2)C(c2cccc(Br)c2)S1 (stereo not given) | 5.91%

Row | Compound | cytotoxicity at 10 µM
23 | COc1ccc(CNc2n[nH]c(C)n2)cc1 | 1.64%
24 | Cn1ccc(C(=O)N2CCCCC2c2cc(CCO)[nH]n2)n1 (stereo not given) | -0.01%
25 | CCc1c(C)nn2c(O)cc(C3CCN(C(=O)c4ccn(C)n4)C3)nc12 (stereo not given) | 7.92%
26 | CN(C)c1cc(C2CCCN(Cc3cnn(C)c3)C2)ccn1 (stereo not given) | -1.88%
27 | c1cc(N2CCOCC(Cc3ccc4[nH]ccc4c3)C2)ncn1 (stereo not given) | -15.9%
28 | Cc1ccc([C@@]2(O)CC[C@@H]3CN(S(=O)(=O)C(C)C)C[C@@H]32)cc1 | -38.9%
29 | Cc1cc(-c2cnc(NC3CC3)nc2-c2ccoc2)on1 | -25.6%
30 | Cc1ccc(-c2cccc(CC3(C(=O)O)CCOCC3)c2)c(C)c1 | -29.8%
31 | Cc1ccc(C(C)NC(=O)N2CCN(S(C)(=O)=O)CC2)o1 (stereo not given) | 25.3%
32 | FC(F)(F)Cn1ccnc1CNCCn1cccn1 | -6.4%
33 | CCCOc1cc(CNC(=O)Nc2ccccn2)ccn1 | -2.25%
34 | CC(C)OCc1ccccc1CNC(=O)C(C)S(=O)(=O)C(C)C (stereo not given) | -3.92%
35 | CCOc1ccc(SCCS(=O)(=O)CC)cc1 | -2.91%
36 | CN(CC(=O)NCCC#N)C(c1ccccc1)c1ccc(F)cc1 (stereo not given) | -4.34%
37 | OC1(CNCc2ccc(F)c(C(F)(F)F)c2)CCOC1 (stereo not given) | 9.21%
38 | COc1ccc(Br)cc1CN(C)C(C)c1nc(C(C)C)no1 (stereo not given) | 4.43%
39 | Cc1nc(CN2CCC(C(=O)N(C)C3CCC(C)CC3)CC2)cs1 (stereo not given) | 2.84%
40 | CC(C)Cc1cc(NC(=O)N2CCC(Oc3cccnc3)C2)n(C)n1 (stereo not given) | -4.71%
41 | CSCC(=O)Nc1ncc(I)cc1C | -4.7%
42 | CCOC(=O)c1ccc(NC(=O)c2cc3c([nH]c2=O)CCCC3)cc1 | 9.13%
43 | CN(CC(=O)Nc1nncs1)CC1CCCN1c1cccnn1 (stereo not given) | -13.7%
44 | COc1cc(C)nc(N2CCN(C(=O)CCc3ccsc3)CC2)n1 | 10%

Row | Compound | cytotoxicity at 10 µM
45 | CN(CC(=O)Nc1cc(C(C)(C)C)n[nH]1)S(C)(=O)=O | 5.15%
46 | O=C(NCc1cc2ccccc2[nH]1)C1CCCN(C(=O)N2CCCC2)C1 (stereo not given) | 6.81%
47 | COCCN(CC(C)C)c1cc(C)ncn1 | 1.38%
48 | CCC(=O)N1CCC(NC2CCCC2)C1 (stereo not given) | -4.26%
49 | N#Cc1cccc(Cl)c1NCCc1n[nH]c(=O)[nH]1 | 60.1%
50 | Cc1ncc2c(n1)CN(CCOc1ccc3c(c1)CCC(=O)N3)CC2 | -8.12%
51 | CCC(CC)C(CNC(=O)Nc1cnn(CCOC)c1)N(C)C (stereo not given) | -6.87%
52 | CN(Cc1nnc(-c2cccs2)o1)Cc1nc2c(s1)CCCC2 | 2.4%
53 | O=S(=O)(CCSc1nccn1C1CC1)c1ccccc1 | -4.63%
54 | O=C(c1cc(F)ccc1O)N1CCN(C2CCOCC2)CC1 | -4.9%
55 | Cc1ccc(OCCC(=O)NC2CC(=O)N(C)C2)cc1C (stereo not given) | -9.25%
56 | Cc1cc(=O)n2nc(Oc3cccc(C(N)=O)c3)sc2n1 | -7.88%
57 | CCCc1cc(NC2CCc3ncnn3C2)n2ncnc2n1 (stereo not given) | -4.17%
58 | CCc1nc2n(n1)CC(Nc1cc(C)nc3ncnn13)CC2 (stereo not given) | -9.91%
59 | CC(C)c1nc(CCn2cncn2)n(-c2ccc3c(c2)OCCO3)n1 | 6.52%
60 | CC1(C)CCN(S(=O)(=O)N2CCCC(c3cccc(C(=O)O)c3)C2)CC1 (stereo not given) | -0.879%
61 | Cc1nc(C2CCN(C(=O)COC(C)C)CC2)cc(N2CCOCC2)n1 | -8.8%
62 | Fc1ccccc1-c1cc(N2[C@@H]3CC[C@H]2CNC3)n2nccc2n1 | 23.1%
63 | Cc1nc2c(C(=O)O)cccc2n1-c1ccc(C(=O)N2CCCC2)o1 | -2.36%
64 | Cc1ccc(C)c2c(O)cc(CN3CCC(=O)NCC3C)nc12 (stereo not given) | 2.11%
65 | CCSc1ncc(CN2CCN(c3ccc(C#N)cc3)C(=O)C2)cn1 | -2.54%
66 | CC(C)[C@H]1CN(CCCO)C[C@@H]1NC(=O)CCS(C)(=O)=O | 2.91%

Row | Compound | cytotoxicity at 10 µM
67 | COc1cccc(-c2n[nH]c3c2CN(C(=O)C2=C(C)OCCO2)CC3)c1 | 3.28%
68 | CN(C)S(=O)(=O)N1CC[C@]2(O)CCN(CCc3cccc(F)c3)C[C@@H]2C1 | -3.38%
69 | Cc1cc(NCCCNc2cccnc2)n2nc(C)c(C)c2n1 | 2.35%
70 | c1cncc(-n2cnnc2CCCN2CCOCC2)c1 | 1.5%
71 | COCCN1CCCC(CN(C)c2nc3c(s2)c(C)nn3C)C1 (stereo not given) | 5.37%
72 | CCc1cnc(N)nc1N[C@@H](C)c1ncccc1C | -3.94%
73 | O=C(O)C1(Cc2ccc(F)cc2F)CCCN(Cc2ccncc2)C1 (stereo not given) | -2.74%
74 | c1cnn(Cc2ccc(CN3CCC4(CCCNC4)C3)cc2)c1 (stereo not given) | -3.71%
75 | CCN(c1ccc(C(=O)N2CCCCCC2)cc1)S(=O)(=O)CC | -2.25%
76 | CC(C)(C)c1ncc2c(n1)CN(c1cc(NCCO)nc(N)n1)C2 | 3.5%
77 | Cc1cccc(C(C(=O)N(C)Cc2ccco2)N(C)C)c1 (stereo not given) | 3.15%
78 | CCc1noc(CN2CCN(Cc3cccs3)CC2)n1 | -5.06%
79 | CCN(CC)Cc1ccc(C(=O)N2CCCC2Cn2cccn2)o1 (stereo not given) | -10.5%
80 | Cc1cc(CN(C)C(=O)NC2CCN(C3CC3)CC2)no1 | -3.6%
81 | Cc1nc(C2CCCN2CCCS(=O)(=O)c2ccccc2)no1 (stereo not given) | -4.42%
82 | CCCC(=O)NC(C)c1nnc2n1CCC2 (stereo not given) | -0.645%
83 | O=C(NCCNc1ccc(C(F)(F)F)cn1)c1ccc(F)cc1Cl | -7.65%
84 | CCc1nc(C2CCCN(C(=O)C(C)(C)NS(C)(=O)=O)C2)no1 (stereo not given) | -12.1%
85 | COc1c(C2CCCN2C(=O)c2ccnc(C)n2)c(C)nn1C (stereo not given) | -12%
86 | O=C(Cc1ccccn1)N1CCN(C(=O)CC2CCCC2)CC1 | -10.5%
87 | Cc1ccc(N2CCCN(C(=O)CCc3nccs3)CC2)nn1 | -7.91%
88 | O=C(NCC1CCOC1)c1csc(-c2ccco2)n1 (stereo not given) | -6.49%

Row | Compound | cytotoxicity at 10 µM
89 | CCNc1cc2c(nn1)CCN(C(=O)c1cccc3c1OCCO3)C2 | -8.42%
90 | Cc1ncsc1C(=O)NC1CCN(CC(=O)NCc2ccccc2)CC1 | -4.62%
91 | CC(C)c1nn(C)c(N(C)C)c1CNCc1ccc2c(c1)OCO2 | -5.58%
92 | CC(=O)N1CCN(Cc2csc(-c3cnn(C)c3)n2)CC1 | -1.78%
93 | COCC(=O)NCc1cccc(Br)c1 | -4.2%
94 | O=C1N(Cc2ccc(Cl)cc2)CCC12CCCNC2 (stereo not given) | -10.8%
95 | CN1CCO[C@@H]2CN(S(=O)(=O)c3ccccc3)CC[C@@H]2C1 | -0.461%
96 | CCN1CCn2c(C)cnc2C12CCN(C(=O)c1ccco1)CC2 | 4.56%
97 | Cc1nc(CN2CCCn3cnc(COCC4CC4)c3C2)cs1 | 7.04%
98 | CNC(=O)[C@@]12CCO[C@@H]1CCN(Cc1ccc3c(c1)OCO3)C2 | 1.75%
99 | O=C1COC2(CCN(Cc3ccco3)CC2)CN1CCn1cccn1 | 10.2%
100 | Cn1cc2c(n1)C(CNC1CCOCC1)OCC2 (stereo not given) | 9.31%
101 | O=C(C1CC(F)(F)C1)N1C[C@@H]2CN(CC3CC3)CCO[C@@H]2C1 | -0.336%
102 | Cc1ccc(N2C[C@@H]3CN(Cc4ccsc4)CCO[C@@H]3C2)nn1 | 3.32%
103 | O=C(NCc1ccco1)[C@@H]1COC[C@H]2CN(c3ncc(F)cn3)C[C@H]21 | -5.67%
104 | COCCN1CCC2(C1)CN(c1ncc(F)cn1)C2 | 4.68%
105 | O=C1CC[C@@H]2[C@@H](CCN2Cc2ccccn2)N1CC1CC1 | 4.76%
106 | Cn1nc(Cn2ccnc2)c2c1CN(c1nccs1)C2 | 3.61%
107 | Cc1nc(CN2CCO[C@@H]3CN(Cc4nccs4)C[C@@H]3C2)cs1 | 4.8%
108 | c1ccc(N2CCOC3(CCCN(c4nncs4)C3)C2)nc1 (stereo not given) | 9.17%
109 | CS(=O)(=O)N1CCC2(CC1)CN(CC1CC1)CC21CCNC1=O (stereo not given) | 1.26%
110 | O=C(c1ccc[nH]1)N1CCC2(CCCN2Cc2cccnc2)CC1 | 6.89%
